Source: ChEMBL document CHEMBL1137547, “Synthesis and antifungal activities of novel 2-aminotetralin derivatives” (2007)
≈ marks a conversion by molar mass, not a printed value.

Legend:
Type in all cases: functional
Candida parapsilosis = assay: Antifungal activity against Candida parapsilosis after 24 hrs; settings: Lodderomyces parapsilosis
Outline: (§1)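 Candida yeasts were tested by NCCLS microdilution in RPMI 1640 buffered with 0.165 M MOPS and incubated at 35 °C. Compounds were dissolved in DMSO and serially diluted in medium. Isolates came from ATCC or the clinic. The MIC was read at 24 h as the lowest concentration achieving ≥80% growth inhibition versus the control.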

Aspergillus fumigatus = assay: Antifungal activity against Aspergillus fumigatus
Outline: (§2)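 NCCLS broth serial dilution in RPMI 1640 buffered with 0.165 M MOPS. Compounds were dissolved in DMSO and serially diluted in medium. Strains came from ATCC or clinical isolates. The growth MIC for filamentous fungi was read at 7 d, taken as the lowest concentration giving ≥80% turbidity inhibition versus the growth control.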

Microsporum = assay: Antifungal activity against Microsporum gypseum
Outline: (§3)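 Dermatophytes were tested by NCCLS serial dilution in RPMI 1640 with 0.165 M MOPS and incubated at 28 °C. Compounds were dissolved in DMSO and diluted in medium. Strains came from ATCC or clinical isolates. The MIC was read at 7 d as the lowest concentration reducing turbidity by ≥80% relative to the drug-free control.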

Cryptococcus neoformans = assay: Antifungal activity against Cryptococcus neoformans after 72 hrs
Outline: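 Cryptococcus neoformans was tested by NCCLS serial dilution in MOPS-buffered (0.165 M) RPMI 1640 at 35 °C. Compounds were dissolved in DMSO and diluted in medium. The MIC was read at 72 h as the lowest concentration giving turbidity inhibition of ≥80% relative to the growth control.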

Fonsecaea compacta = assay: Antifungal activity against Fonsecaea compacta; outline: as §2
Candida albicans [1] = assay: Antifungal activity against Candida albicans after 24 hrs; outline: as §1
Trichophyton rubrum = assay: Antifungal activity against Trichophyton rubrum; outline: as §3
Candida albicans [2] = assay: Antifungal activity against fluconazole-resistant Candida albicans 01010 after 24 hrs
Outline: (§4)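 Broth serial dilution MIC per NCCLS in 96-well format; medium RPMI 1640 buffered with 0.165 M MOPS; compounds dissolved in DMSO and serially diluted in medium; clinical C. albicans isolates incubated at 35 °C, read at 24 h; MIC = lowest concentration giving turbidity […] inhibition relative to growth control; fluconazole and I-6 as control drugs.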

Candida albicans [3] = assay: Antifungal activity against fluconazole-resistant Candida albicans 18 after 24 hrs; outline: as §4
Candida albicans [4] = assay: Antifungal activity against fluconazole-resistant Candida albicans 0511655 after 24 hrs; outline: as §4
Candida albicans [5] = assay: Antifungal activity against fluconazole-resistant Candida albicans 25 after 24 hrs; outline: as §4

Row | Compound | MIC (Candida parapsilosis) | MIC (Aspergillus fumigatus) | MIC (Microsporum) | MIC (Cryptococcus neoformans) | MIC (Fonsecaea compacta) | MIC (Candida albicans [1]) | MIC (Trichophyton rubrum) | MIC (Candida albicans [2]) | MIC (Candida albicans [3]) | MIC (Candida albicans [4]) | MIC (Candida albicans [5])
1 | CCCCCCCCCCCCCCCCCCNC1CCc2c(cccc2OC)C1 (centres undefined) | > 64 µM | > 64 µM | 16 µM (≈ 6.88 µg/mL) | > 64 µM | 64 µM (≈ 27.5 µg/mL) | > 64 µM | 32 µM (≈ 13.8 µg/mL) | – | – | – | –
2 | CCCCCCCCNC1CCc2cc(OC)ccc2C1 (centres undefined) | 16 µM (≈ 4.63 µg/mL) | > 64 µM | 8 µM (≈ 2.32 µg/mL) | 16 µM (≈ 4.63 µg/mL) | 8 µM (≈ 2.32 µg/mL) | 0.0625 µM (≈ 0.0181 µg/mL) | 8 µM (≈ 2.32 µg/mL) | 16 µM (≈ 4.63 µg/mL) | 8 µM (≈ 2.32 µg/mL) | 8 µM (≈ 2.32 µg/mL) | 8 µM (≈ 2.32 µg/mL)
3 | CCCCCCCCNC1CCc2cc(O)ccc2C1 (centres undefined) | 16 µM (≈ 4.41 µg/mL) | > 64 µM | 16 µM (≈ 4.41 µg/mL) | 8 µM (≈ 2.2 µg/mL) | 2 µM (≈ 0.551 µg/mL) | 0.0625 µM (≈ 0.0172 µg/mL) | 4 µM (≈ 1.1 µg/mL) | 4 µM (≈ 1.1 µg/mL) | 4 µM (≈ 1.1 µg/mL) | 4 µM (≈ 1.1 µg/mL) | 2 µM (≈ 0.551 µg/mL)
4 | CCCCCCCCCNC1CCc2c(cccc2OC)C1 (centres undefined) | 0.5 µM (≈ 0.152 µg/mL) | 8 µM (≈ 2.43 µg/mL) | 4 µM (≈ 1.21 µg/mL) | 2 µM (≈ 0.607 µg/mL) | 0.5 µM (≈ 0.152 µg/mL) | 0.0625 µM (≈ 0.019 µg/mL) | 2 µM (≈ 0.607 µg/mL) | 16 µM (≈ 4.86 µg/mL) | 16 µM (≈ 4.86 µg/mL) | 16 µM (≈ 4.86 µg/mL) | 8 µM (≈ 2.43 µg/mL)
5 | CCCCCCCCCNC1CCc2cc(O)ccc2C1 (centres undefined) | 4 µM (≈ 1.16 µg/mL) | 32 µM (≈ 9.26 µg/mL) | 0.5 µM (≈ 0.145 µg/mL) | 0.5 µM (≈ 0.145 µg/mL) | 1 µM (≈ 0.289 µg/mL) | 0.0625 µM (≈ 0.0181 µg/mL) | 1 µM (≈ 0.289 µg/mL) | 4 µM (≈ 1.16 µg/mL) | 4 µM (≈ 1.16 µg/mL) | 4 µM (≈ 1.16 µg/mL) | 2 µM (≈ 0.579 µg/mL)
6 | CCCCCCCCCCNC1CCc2cc(O)ccc2C1 (centres undefined) | 2 µM (≈ 0.607 µg/mL) | 16 µM (≈ 4.86 µg/mL) | 8 µM (≈ 2.43 µg/mL) | 1 µM (≈ 0.303 µg/mL) | 0.25 µM (≈ 0.0759 µg/mL) | 0.0625 µM (≈ 0.019 µg/mL) | 0.0625 µM (≈ 0.019 µg/mL) | 4 µM (≈ 1.21 µg/mL) | 2 µM (≈ 0.607 µg/mL) | 2 µM (≈ 0.607 µg/mL) | 2 µM (≈ 0.607 µg/mL)
7 | CCCCCCCCCCNC1CCc2cccc(O)c2C1 (centres undefined) | 16 µM (≈ 4.86 µg/mL) | – | > 64 µM | 16 µM (≈ 4.86 µg/mL) | 64 µM (≈ 19.4 µg/mL) | 0.0625 µM (≈ 0.019 µg/mL) | 8 µM (≈ 2.43 µg/mL) | 16 µM (≈ 4.86 µg/mL) | 16 µM (≈ 4.86 µg/mL) | 16 µM (≈ 4.86 µg/mL) | 4 µM (≈ 1.21 µg/mL)
8 | CCCCCCCCCCNC1CCc2ccc(OC)cc2C1 (centres undefined) | 0.25 µM (≈ 0.0794 µg/mL) | 16 µM (≈ 5.08 µg/mL) | 2 µM (≈ 0.635 µg/mL) | 1 µM (≈ 0.318 µg/mL) | 1 µM (≈ 0.318 µg/mL) | 0.0625 µM (≈ 0.0198 µg/mL) | 1 µM (≈ 0.318 µg/mL) | 4 µM (≈ 1.27 µg/mL) | 4 µM (≈ 1.27 µg/mL) | 4 µM (≈ 1.27 µg/mL) | 2 µM (≈ 0.635 µg/mL)
9 | CCCCCCCCCCNC1CCc2c(O)cccc2C1 (centres undefined) | 32 µM (≈ 9.71 µg/mL) | > 64 µM | 1 µM (≈ 0.303 µg/mL) | 1 µM (≈ 0.303 µg/mL) | 1 µM (≈ 0.303 µg/mL) | 0.0312 µM (≈ 0.00948 µg/mL) | 4 µM (≈ 1.21 µg/mL) | 16 µM (≈ 4.86 µg/mL) | 32 µM (≈ 9.71 µg/mL) | 32 µM (≈ 9.71 µg/mL) | 32 µM (≈ 9.71 µg/mL)
10 | CCCCCCCCCCCCCCNC1CCc2c(cccc2OC)C1 (centres undefined) | > 64 µM | > 64 µM | > 64 µM | 32 µM (≈ 12 µg/mL) | 64 µM (≈ 23.9 µg/mL) | > 64 µM | 8 µM (≈ 2.99 µg/mL) | – | – | – | –
11 | CCCCCCCCCCCCCCNC1CCc2ccc(OC)cc2C1 (centres undefined) | > 64 µM | > 64 µM | 4 µM (≈ 1.49 µg/mL) | 16 µM (≈ 5.98 µg/mL) | 64 µM (≈ 23.9 µg/mL) | 4 µM (≈ 1.49 µg/mL) | 0.0625 µM (≈ 0.0234 µg/mL) | – | – | – | –
12 | CCCCCCCCCCCCCCNC1CCc2cccc(OC)c2C1 (centres undefined) | 16 µM (≈ 5.98 µg/mL) | > 64 µM | 2 µM (≈ 0.747 µg/mL) | 32 µM (≈ 12 µg/mL) | 32 µM (≈ 12 µg/mL) | 4 µM (≈ 1.49 µg/mL) | 0.5 µM (≈ 0.187 µg/mL) | – | – | – | –
13 | CCCCCCCCCCCCCCNC1CCc2c(O)cccc2C1 (centres undefined) | > 64 µM | > 64 µM | 4 µM (≈ 1.44 µg/mL) | 8 µM (≈ 2.88 µg/mL) | > 64 µM | 8 µM (≈ 2.88 µg/mL) | 0.5 µM (≈ 0.18 µg/mL) | – | – | – | –
14 | CCCCCCCCCCCCCCNC1CCc2cc(O)ccc2C1 (centres undefined) | 32 µM (≈ 11.5 µg/mL) | > 64 µM | 2 µM (≈ 0.719 µg/mL) | > 4 µM | > 64 µM | 2 µM (≈ 0.719 µg/mL) | 0.5 µM (≈ 0.18 µg/mL) | – | – | – | –
15 | CCCCCCCCCNC1CCc2cc(OC)ccc2C1 (centres undefined) | 0.5 µM (≈ 0.152 µg/mL) | 64 µM (≈ 19.4 µg/mL) | 4 µM (≈ 1.21 µg/mL) | 4 µM (≈ 1.21 µg/mL) | 2 µM (≈ 0.607 µg/mL) | 0.0625 µM (≈ 0.019 µg/mL) | 1 µM (≈ 0.303 µg/mL) | 0.125 µM (≈ 0.0379 µg/mL) | 0.0625 µM (≈ 0.019 µg/mL) | 0.0625 µM (≈ 0.019 µg/mL) | 0.0625 µM (≈ 0.019 µg/mL)
16 | CCCCCCCCCCCCCCNC1CCc2ccc(O)cc2C1 (centres undefined) | 4 µM (≈ 1.44 µg/mL) | > 64 µM | 4 µM (≈ 1.44 µg/mL) | 8 µM (≈ 2.88 µg/mL) | 8 µM (≈ 2.88 µg/mL) | 4 µM (≈ 1.44 µg/mL) | 0.5 µM (≈ 0.18 µg/mL) | – | – | – | –
17 | CCCCCCCCCCNC1CCc2c(cccc2OC)C1 (centres undefined) | 8 µM (≈ 2.54 µg/mL) | 16 µM (≈ 5.08 µg/mL) | 4 µM (≈ 1.27 µg/mL) | 1 µM (≈ 0.318 µg/mL) | 1 µM (≈ 0.318 µg/mL) | 0.0312 µM (≈ 0.00992 µg/mL) | 1 µM (≈ 0.318 µg/mL) | 8 µM (≈ 2.54 µg/mL) | 4 µM (≈ 1.27 µg/mL) | 8 µM (≈ 2.54 µg/mL) | 4 µM (≈ 1.27 µg/mL)
18 | CCCCCCCCCCCCCCNC1CCc2cc(OC)ccc2C1 (centres undefined) | > 64 µM | > 64 µM | > 64 µM | 64 µM (≈ 23.9 µg/mL) | > 64 µM | 32 µM (≈ 12 µg/mL) | 16 µM (≈ 5.98 µg/mL) | – | – | – | –
19 | CCCCCCCCCCCCCCNC1CCc2cccc(O)c2C1 (centres undefined) | 64 µM (≈ 23 µg/mL) | 16 µM (≈ 5.75 µg/mL) | 4 µM (≈ 1.44 µg/mL) | 32 µM (≈ 11.5 µg/mL) | 16 µM (≈ 5.75 µg/mL) | 16 µM (≈ 5.75 µg/mL) | 0.125 µM (≈ 0.0449 µg/mL) | – | – | – | –
20 | C[C@@H]1[C@H](O)[C@@H](C)/C=C/C=C/C=C/C=C/C=C/C=C/C=C/[C@H](O[C@@H]2O[C@H](C)[C@@H](O)[C@H](N)[C@@H]2O)C[C@@H]2O[C@](O)(C[C@@H](O)C[C@@H](O)[C@H](O)CC[C@@H](O)C[C@@H](O)CC(=O)O[C@H]1C)C[C@H](O)[C@H]2C(=O)O [AMPHOTERICIN B] | – | – | – | – | – | – | – | 0.64 µM (≈ 0.591 µg/mL) | 2 µM (≈ 1.85 µg/mL) | 0.25 µM (≈ 0.231 µg/mL) | 0.5 µM (≈ 0.462 µg/mL)
21 | OC(Cn1cncn1)(Cn1cncn1)c1ccc(F)cc1F [FLUCONAZOLE] | 0.5 µM (≈ 0.153 µg/mL) | > 64 µM | 16 µM (≈ 4.9 µg/mL) | 2 µM (≈ 0.613 µg/mL) | 16 µM (≈ 4.9 µg/mL) | 8 µM (≈ 2.45 µg/mL) | 1 µM (≈ 0.306 µg/mL) | > 64 µM | > 64 µM | > 64 µM | > 64 µM
22 | CCC(C)n1ncn(-c2ccc(N3CCN(c4ccc(OCC5COC(Cn6cncn6)(c6ccc(Cl)cc6Cl)O5)cc4)CC3)cc2)c1=O (centres undefined) [ITRACONAZOLE] | – | – | – | – | – | – | – | > 64 µM | > 64 µM | 64 µM (≈ 45.2 µg/mL) | > 64 µM
23 | CC(=O)N1CCN(c2ccc(OC[C@@H]3CO[C@@](Cn4ccnc4)(c4ccc(Cl)cc4Cl)O3)cc2)CC1 [KETOCONAZOLE] | – | – | – | – | – | – | – | 8 µM (≈ 4.25 µg/mL) | 4 µM (≈ 2.13 µg/mL) | 8 µM (≈ 4.25 µg/mL) | 8 µM (≈ 4.25 µg/mL)
24 | CN(C/C=C/C#CC(C)(C)C)Cc1cccc2ccccc12 [TERBINAFINE] | – | – | – | – | – | – | – | 32 µM (≈ 9.33 µg/mL) | 8 µM (≈ 2.33 µg/mL) | 8 µM (≈ 2.33 µg/mL) | 4 µM (≈ 1.17 µg/mL)
